Experimental data as given in ChEMBL document CHEMBL4513216, “Probing the Open Global Health Chemical Diversity Library for Multistage-Active Starting Points for Next-Generation Antimalarials” (ACS Infect Dis, 2020).

experiment: Toxicity liver stage against HepG2, at 10uM; assay type: cell-based; parameters: test concentration 10 uM, cell line HepG2-A16-CD81EGFP; conditions: human, HepG2-A16-CD81EGFP cells; read-out: INHIBITION
Outline: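 Uninfected HepG2-A16-CD81EGFP cells, 3 × 10^3 per well, 1536-well, plated on prespotted compound at 10 μM final, parasite-free screening media added to match infected plates; puromycin 10 μM positive, DMSO 0.5% negative; run in parallel with 48 h PbLuc assay at 37 °C, 5% CO2; viability by CellTiter-Glo luminescence, normalized to controls.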

SMILES	cytotoxicity at 10 µM [%]
CN(CCn1nc2ccccn2c1=O)CC(=O)NC1CC1	3.2
COC(=O)CN1CCN(c2nc3c(s2)c(C)nn3C)C(C)C1=O (stereo unspecified)	3.27
Cc1nc(C2CCN(CC(=O)NC3CC3)CC2)cc(N2CCOCC2)n1	2.39
Cc1ccc(C(=O)N2CCCn3nc(CCC(=O)O)cc3C2)cc1Cl	-3.49
CN1CCCC1c1ccc(C(=O)N2CCc3ccccc3C2)s1 (stereo unspecified)	1.66
CNC(=O)N1CCC2(CC1)CN(C(C)C)Cc1cc(F)ccc12	-2.82
Cc1cc(C(=O)N2CCN(c3nc4c(F)cccc4s3)CC2)no1	-3.64
Cc1cc(C)c2c(c1)C(NC(=O)CSc1nnc[nH]1)CCO2 (stereo unspecified)	-3.91
CCN(C1CCN(C(=O)c2cccc(Cl)c2)CC1)S(C)(=O)=O	0.209
CC(C)c1noc(C(C)N2CCN(Cc3nnc(C4CC4)o3)CC2)n1 (stereo unspecified)	-11.9
Fc1ccc(-c2nnc(CNC3CCc4ncnn4C3)o2)cc1 (stereo unspecified)	-3.67
Cc1nnc2ccc(C(=O)N3CCSC(C)(C)C3)cn12	-3.54
Cn1nc(Cn2ccnc2)c2c1CN(c1nccs1)C2	3.61
COc1c(CNC2CCc3ccccc32)c(C(C)C)nn1C (stereo unspecified)	0.441
CC(C)N1CCOC[C@H]1c1nc(C(C)(C)C)c[nH]1	-1.99
CC(C)N1CCc2ncn(C(C)C)c2C1C(=O)NCCN1CCCC1 (stereo unspecified)	3.11
CN1CCC(O)(CCNC(=O)[C@@]23CNC[C@@H]2CN(C2CCCC2)C3)CC1	-1.92
COc1c(C)cnc(CN2CCOC(Cn3cncn3)C2)c1C (stereo unspecified)	-3.36
Cc1nnc2n1CCN(Cc1csc(-c3ccsc3)n1)C2	-12.4
CC(NCc1cc2cc(F)ccc2o1)c1nnc2n1CCCC2 (stereo unspecified)	-7.93
Cc1ccc2nc(C)cc(NCCNS(=O)(=O)c3cccnc3)c2c1	13.5
Cc1cc(C)c(C#N)c(NCCn2cnnc2C(C)C)n1	10.2
Cc1nccn1CCN(C)C(=O)C1CCCN(C2CCOCC2)C1 (stereo unspecified)	0.417

SMILES	cytotoxicity at 10 µM [%]
CC[C@H]1CN(C(=O)c2cccnc2)CC[C@H]1CC(=O)NC1CC1	4.18
CCNc1ncc(C(=O)NC2CCSC2)cn1 (stereo unspecified)	-8.85
O=C(Nc1ccc(CCN2CCC(O)CC2)cc1)Nc1cccnc1	-7.15
CC1CN(C(=O)NCCc2nc(C(C)C)no2)CCO1 (stereo unspecified)	-0.745
CCS(=O)(=O)N1Cc2nnn(C)c2C(COCCN(C)C)C1 (stereo unspecified)	1.55
Cc1ccc(Br)cc1NC(=O)NCC(O)CO (stereo unspecified)	12.9
O=c1[nH][nH]c2cn(-c3ccc(F)cc3)c(=O)n12	-1.45
CN1CC(=O)N(c2ccccc2)CC12CCN(Cc1cccnc1)C2 (stereo unspecified)	-2.09
Cc1ncsc1C(=O)NCCn1nc(C2CCNC2)c2cccnc21 (stereo unspecified)	-0.98
COc1ncccc1CN1CCN(c2noc(C(C)C)n2)CC1	10.5
COc1ccc(CC(=O)N2CC[C@@H]3[C@H](CC2)N(C)CCS3(=O)=O)cc1	-104
CC(C)(C)n1nc(C(=O)NC2CCN(CC(N)=O)CC2)cc1C1CC1	0.196
COc1ccc(CN2CCOC3(CCCN(C(C)=O)C3)C2)cc1 (stereo unspecified)	3.88
Cc1cnn(CC2CCCN2C(=O)CCc2ccc3c(c2)OCO3)c1 (stereo unspecified)	-19
NC1CC(C(F)(F)F)=NC=C1c1ccccc1 (stereo unspecified)	-9.16
CCc1nc(C(=O)N2CCN(C)CC2)nn1-c1ccccc1Cl	2.1
CC(=O)NCC(=O)N1CCN(C)c2ncccc2C1	-113
CC(C)CN1CCc2[nH]cnc2C12CCN(C(=O)c1ccnn1C)CC2	-4.77
CCc1nc(C2CCCN(C(=O)CN(C)S(C)(=O)=O)C2)no1 (stereo unspecified)	-3.22
COCCn1ccnc1CN(Cc1ccccn1)Cc1sccc1C	2.16
CNC(=O)N1CC[C@H]2N(C)CC[C@@]2(C(=O)Nc2ccccc2)CC1	-17.2
CC(=O)NCc1noc2c1CN(Cc1cccs1)CC2	-5.18
Cc1cn2c(n1)CCC(NC(=O)c1cc(Br)cn1C)C2 (stereo unspecified)	3.18

SMILES	cytotoxicity at 10 µM [%]
CC(Cc1ccccn1)N(C)Cc1ccc2c(c1)CCO2 (stereo unspecified)	-0.0105
COC(=O)C(C)(C)NC(=O)c1cnc(Cc2ccc(F)cc2)s1	-0.538
COCCO[C@H]1CCN(C(=O)C2CCOCC2)[C@H]1Cc1ccncc1	4.32
CCc1ccccc1OC1CN(CC2CCOC2)C1 (stereo unspecified)	-25.2
Cc1cc(CN2CCN(CC(=O)NC3(C#N)CCCCC3)CC2)on1	5.83
Cc1ccc(S(=O)(=O)NC[C@H]2OC[C@@H](NCc3cccnc3)[C@@H]2O)cc1	1.32
c1nc(CCNc2nc(C3CC3)nc3c2CCNCC3)c[nH]1	-130
Cc1ccc(OCc2nc(CNCCn3cccn3)cs2)cc1	0.979
Cc1cc(CN(C)C(=O)NC2CCN(C3CC3)CC2)no1	-3.6
CN(C)CCO[C@H]1CN(Cc2ccco2)[C@@H]2COC[C@H]12	-98.2
CC(C)CN1C(=O)CC[C@H]2CN(C(=O)c3ncc[nH]3)CC[C@H]21	5.09
CCN(C(=O)CN1CCN(CC(C)O)CC1)C1=CCCCC1 (stereo unspecified)	8.67
CC(=O)N1CCN(C(=O)CCCc2nnc(-c3ccccc3)o2)CC1	-12.5
CSc1ccc2cc(CN(C)CCO)c(=O)[nH]c2c1	5.76
Cc1ccc(N2CCCC(N(C)Cc3nnc(C4CC4)o3)C2)nn1 (stereo unspecified)	6.2
CC(C)Nc1nc(N2CCCC2)nc2c1CN(C)CC2	-0.376
CN(CC(N)=O)CC1(c2ccc(Br)cc2)CC1	2.17
FC(F)(F)c1cccnc1N1CCC(OC2CCOCC2)CC1	-8.44
Cc1nccn1-c1ccc(C(C)Nc2cnn(C)c(=O)c2Cl)cc1 (stereo unspecified)	18.7
CC1CCCN(c2ncc(-c3ccccc3F)c(-c3nccn3C)n2)C1 (stereo unspecified)	26.8
CN(C)S(=O)(=O)NCCn1nc(-c2ccccc2)n(C)c1=O	-2.17
O=C(CC[C@@H]1CCCN2CCCC[C@H]12)NCCc1nc(O)cc(O)n1	-0.392
Cc1oncc1C(=O)N1CC2CC1(C(=O)N1CCCC1)C2	4.91

SMILES	cytotoxicity at 10 µM [%]
O=C(c1ccccn1)N1CCc2ncnc(-c3ccncc3)c2CC1	-1.82
COC1CCN(C(=O)COC(C)=O)CC(=O)N(C)c2ccccc21 (stereo unspecified)	3.17
Cc1nnc(C(C)NCC2(c3ccc(Cl)cc3)CCCC2)o1 (stereo unspecified)	8.29
CC1(C(=O)N2CCC(n3cc(C4(O)CCCC4)nn3)CC2)CCCCC1	0.68
CNC(=O)C1CN(C(=O)c2cccnc2)CCN(S(C)(=O)=O)C1 (stereo unspecified)	1.45
Cc1cnn(CCNCc2ccc(C#N)cc2F)c1	-2.73
Cc1cnn(CCCNC(=O)NCCC(=O)Nc2ccccc2)c1	2.72
Cn1cc(CN2CCC(c3ccncc3)CC2)cn1	0.26
CC(C)c1ccc(OCCC(=O)NCCC(=O)N(C)C)cc1	-4.37
N[C@H]1c2ccccc2C[C@@H]1NC(=O)C1CCN(Cc2ccco2)CC1	-8.57
CCn1nccc1CNC(=O)C1CCCCC1	-0.488
COCCn1c(-c2cccc(OC)c2)cnc1NC(=O)NC(C)C	4.04
CCCNC(=O)c1cc(-c2cnc(N3CCCC3)nc2)cn1C	-54.6
CCNc1nc(N(C)C)nc(-n2cnc(SC)n2)n1	2.22
CC1CN(C)c2ccccc2CN1C(=O)c1cc(C#N)cn1C (stereo unspecified)	14.6
CCCc1cc(NCCn2cccn2)n2nccc2n1	0.988
CCN(C(=O)CCCOc1ccccc1F)c1ccncc1	-5.69
CN(C)S(=O)(=O)c1ccc(-c2nc(C#N)c(NC3CCCCC3)o2)o1	-16
CCOc1cc(NC(=O)NCCn2cnnc2CC)ccc1C	-7.37
CCC(=O)N1CCCC1C(=O)N1CCC(Cc2ccc(F)cc2)CC1 (stereo unspecified)	-0.0726
CCc1cc(CN(C)C(=O)c2cc(=O)[nH]c(=O)[nH]2)on1	8.71
Cc1cnn(CCCn2ncc(N3CCC(CN)C3)cc2=O)c1 (stereo unspecified)	-48.2
O=C(Nc1ccccc1)N1C[C@@H]2OCCN(C(=O)c3ccco3)[C@@H]2C1	-150

SMILES	cytotoxicity at 10 µM [%]
O=S(=O)(Cc1ccccc1F)NC(CO)c1ccco1 (stereo unspecified)	6.6
CC(C)CCC(C)NC(=O)Nc1ccccn1 (stereo unspecified)	5.28
Cc1nn(C)cc1C(=O)NC(CC(C)C)C(=O)Nc1cc[nH]n1 (stereo unspecified)	-2.33
CCc1[nH]c2c(CNC(=O)C3CCS(=O)(=O)CC3)cc(C)cc2c1C	1.87
CCN1CCN(c2ccc(F)cc2C(C)NCc2noc(C)n2)CC1 (stereo unspecified)	1.8
Cc1ccc(CN(C)CC(=O)NC2(C)CCS(=O)(=O)C2)cc1 (stereo unspecified)	5.05
Cc1cc(CN2CC[C@H]3C[C@@H](c4nc(C5CC5)cs4)O[C@@H]3C2)no1	-104
Cc1ncnc2c1CCN(C(=O)Cc1cccc(F)c1)CC2	-5.95
COc1ccc(CNCc2ccc(N3CCCCC3)nc2)cc1OC	1.92
CCn1c(CN(C)Cc2cnc(C)s2)nc2cc(F)ccc21	-31.9
Cc1cc(CN(C)C(=O)c2cccc(CCC(C)(C)O)c2)no1	-2.02
O=C(CCS(=O)(=O)c1ccccc1)NCCCn1cccn1	12
Fc1ccc(CN2CCc3ncnc(C4CC4)c3CC2)cc1	-147
O=S(=O)(Nc1ccc(N2CCOCC2)cn1)c1ccc(F)cc1	-6.64
CC(C)CS(=O)(=O)CC(=O)NC(C)(C)c1cccc(F)c1	-1.12
CS(=O)(=O)NC1CCN(C(=O)NCCNc2ccccn2)CC1	-0.685
O=C(c1cccn1-c1ccc2c(c1)OCCO2)N1CCCC1	-9.42
O=C(c1ccc(F)cc1F)N1C[C@@H]2CC[C@H]1CN(Cc1ccccc1)C2	5.04
COCC(=O)N1CCC2(C1)c1ccccc1S(=O)(=O)N2CCC(C)C (stereo unspecified)	-4.26
